What was measured:
[1] = Selectivity ratio of EC50 for antiviral activity against HIV1 IIIB infected in human MT4 cells to EC50 for antiviral activity against HIV2 ROD infected in human MT4 cells; format: toxicity, cell-based
In short: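 Ratio is EC50 against HIV-1 IIIB divided by EC50 against HIV-2 ROD. Both EC50 values come from MTT-read protection of infected MT-4 cells.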

[2] = Selectivity index, ratio of CC50 for cytotoxicity against human MT4 cells to EC50 for antiviral activity against HIV1 IIIB infected in human MT4 cells; format: toxicity, cell-based; conditions: read-out: Ratio CC50/EC50
In short: (§1)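 SI is CC50 divided by EC50. CC50 comes from MTT viability of uninfected MT-4 cells. EC50 comes from MTT-read protection of MT-4 cells infected with HIV-1 IIIB or HIV-2 ROD. Each value was run in at least triplicate.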

[3] = Cytotoxicity against human MT4 cells assessed as reduction in cell viability incubated for 5 days by MTT assay; format: toxicity, cell-based; conditions: MT4 cells, time 5 day
In short: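 Uninfected MT-4 cells were exposed to compound, and viability was read by the MTT method. […] Each value was run in at least triplicate and averaged from at least three independent experiments.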

[4] = Selectivity index, ratio of CC50 for cytotoxicity against human MT4 cells to EC50 for antiviral activity against HIV2 ROD infected in human MT4 cells; format: toxicity, cell-based; conditions: read-out: Ratio CC50/EC50; in short: as §1
[5] = tested on: Human immunodeficiency virus 1; assay: Antiviral activity against HIV1 IIIB infected in human MT4 cells assessed as reduction in virus induced cytopathic effect measured after 5 days by MTT assay; format: functional, organism-based; conditions: Human immunodeficiency virus 1, IIIB, MT4, 120 h
In short: (§2)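 MT-4 cells were infected with HIV-1 IIIB or HIV-2 ROD, and cell viability was read by MTT. […] Each value was run in at least triplicate and averaged from at least three independent experiments.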

[6] = tested on: Human immunodeficiency virus 2; assay: Antiviral activity against HIV2 ROD infected in human MT4 cells assessed as reduction in virus induced cytopathic effect measured after 5 days by MTT assay; format: functional, organism-based; conditions: Human immunodeficiency virus 2, ROD, MT4, 120 h; in short: as §2

COc1ccc(N(C)C(=O)[C@H](Cc2ccccc2)NC(=O)CN2CCN(C(=O)c3ccc(NS(C)(=O)=O)cc3)CC2=O)cc1
Ratio EC50 [1]: < 0.96 | selectivity ratio [2]: > 1.05 | CC50 at 120 h [3]: > 201 µM

COc1ccc(N(C)C(=O)[C@H](Cc2ccccc2)NC(=O)CN2CCN(C(=O)Cc3c[nH]c4ccc(O)cc34)CC2=O)cc1
Ratio EC50 [1]: 1.06 | selectivity ratio [4]: > 1.12 | selectivity ratio [2]: > 1.06 | CC50 at 120 h [3]: > 209 µM

COc1ccc(-n2c(SCCN(C)C)nnc2[C@H](Cc2ccccc2)NC(=O)Cc2c(C)[nH]c3ccccc23)cc1
Ratio EC50 [1]: < 0.04 | selectivity ratio [2]: 27 | EC50 [5]: 0.85 µM | EC50 [6]: > 22.9 µM

COc1ccc(N(C)C(=O)[C@H](Cc2ccccc2)NC(=O)CN2CCN(C(=O)c3ccc(NC(C)=O)cc3)CC2=O)cc1
Ratio EC50 [1]: 1.1 | selectivity ratio [4]: > 1.16 | selectivity ratio [2]: > 1.05 | CC50 at 120 h [3]: > 213 µM

COc1ccc(N(C)C(=O)[C@H](Cc2cc(F)cc(F)c2)NC(=O)CN(Cc2ccccc2)C(=O)Cc2ccc3ccccc3c2)cc1
selectivity ratio [4]: < 1 | selectivity ratio [2]: < 1 | CC50 at 120 h [3]: 176 µM | EC50 [6]: > 18.9 µM

COc1ccc(-n2c(SCCF)nnc2[C@H](Cc2ccccc2)NC(=O)Cc2c(C)[nH]c3ccccc23)cc1
Ratio EC50 [1]: 0.3 | selectivity ratio [4]: 6 | selectivity ratio [2]: 20 | EC50 [5]: 1.24 µM | EC50 [6]: 4.07 µM

COc1ccc(N(C)C(=O)[C@H](Cc2cc(F)cc(F)c2)NC(=O)CN(Cc2ccc(F)cc2)C(=O)Cc2cccc3ccccc23)cc1
Ratio EC50 [1]: > 32.6 | selectivity ratio [4]: > 33 | CC50 at 120 h [3]: > 191 µM | EC50 [6]: 5.87 µM

COc1ccc(N(C)C(=O)[C@H](Cc2cc(F)cc(F)c2)NC(=O)CN(Cc2ccc(C#N)cc2)C(=O)Cc2ccc3ccccc3c2)cc1
Ratio EC50 [1]: 1.17 | selectivity ratio [4]: > 1 | CC50 at 120 h [3]: > 189 µM

COc1ccc(-n2c(SCc3ccncc3)nnc2[C@H](Cc2ccccc2)NC(=O)Cc2c(C)[nH]c3ccccc23)cc1
Ratio EC50 [1]: 0.68 | selectivity ratio [4]: 6 | selectivity ratio [2]: 9 | EC50 [5]: 2.89 µM | EC50 [6]: 4.27 µM

COc1ccc(N(C)C(=O)[C@H](Cc2cc(F)cc(F)c2)NC(=O)CN(Cc2ccc(F)cc2)C(=O)Cc2ccc3ccccc3c2)cc1
CC50 at 120 h [3]: > 160 µM

COc1ccc(N(C)C(=O)[C@H](Cc2cc(F)cc(F)c2)NC(=O)CN2CCN(C(=O)c3ccc(NC(C)=O)cc3)CC2=O)cc1
Ratio EC50 [1]: 0.92 | selectivity ratio [4]: 1.02 | selectivity ratio [2]: 1.11 | CC50 at 120 h [3]: 196 µM

COc1ccc(N(C)C(=O)[C@H](Cc2ccccc2)NC(=O)CN2CCN(C(=O)c3ccc(NC(=O)C4CC4)cc3)CC2=O)cc1
Ratio EC50 [1]: > 11.15 | selectivity ratio [4]: 11.2 | selectivity ratio [2]: < 1 | CC50 at 120 h [3]: 168 µM | EC50 [6]: 15 µM

COc1ccc(-n2c(SCCC3CCCCC3)nnc2[C@H](Cc2ccccc2)NC(=O)Cc2c(C)[nH]c3ccccc23)cc1
CC50 at 120 h [3]: > 206 µM

COc1ccc(N(C)C(=O)[C@H](Cc2ccccc2)NC(=O)CN2CCN(C(=O)c3ccc(NC(=O)C(F)(F)F)cc3)CC2=O)cc1
Ratio EC50 [1]: 10.54 | selectivity ratio [4]: > 13.1 | selectivity ratio [2]: > 1.24 | CC50 at 120 h [3]: > 195 µM | EC50 [6]: 15 µM

COc1ccc(N(C)C(=O)[C@H](Cc2ccccc2)NC(=O)Cn2ccc(NC(=O)c3ccc(N)cc3)cc2=O)cc1
Ratio EC50 [1]: > 11.04 | selectivity ratio [4]: 11 | CC50 at 120 h [3]: 189 µM | EC50 [6]: 17.1 µM

COc1ccc(N(C)C(=O)[C@H](Cc2cc(F)cc(F)c2)NC(=O)CN2CCN(C(=O)c3ccc(NS(C)(=O)=O)cc3)CC2=O)cc1
Ratio EC50 [1]: 0.88 | selectivity ratio [4]: > 1.04 | selectivity ratio [2]: > 1.18 | CC50 at 120 h [3]: > 190 µM

COc1ccc(N(C)C(=O)[C@H](Cc2cc(F)cc(F)c2)NC(=O)CN2CCN(C(=O)Cc3c[nH]c4ccc(O)cc34)CC2=O)cc1
selectivity ratio [4]: 2.65 | selectivity ratio [2]: < 1 | CC50 at 120 h [3]: 132 µM | EC50 [6]: 49.6 µM
